Experimental findings from ChEMBL document CHEMBL3877264, “Quinolidene-rhodanine conjugates: Facile synthesis and biological evaluation” (Eur J Med Chem, 2017) are described below.

Data set [1] deals with Bacillus subtilis. Briefly: Growth inhibition of Bacillus subtilis NCIM 2079 at 3 ug/ml measured after 12 hrs relative to control. Format: functional. The note with it: NCIM 2079, 12 h, read-out: GI. In short, it runs like this:
(§1)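 Bacteria grown in LB at 37 °C and 180 rpm to OD 1. Compounds added to wells, then 0.1% inoculum of 1 OD culture (620 nm). Growth read as OD at 620 nm after 8 h for gram-negative and after 12 h for gram-positive strains.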

Data set [2] concerns Mycobacterium tuberculosis. The data set is described as follows: Growth inhibition of Mycobacterium bovis BCG ATCC 35743 at dormant stage measured after 12 days by nitrate reductase dye based two fold dilution method. Format: functional. The following applies: BCG str. ATCC 35743, 288 h. The gist of the method:
(§2)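 M. bovis BCG was grown in Dubos medium and assayed in Mycobacterium pheli minimal medium (pH 6.6), with compounds from DMSO stocks. Incubation lasted 8 days for active and 12 days for dormant cultures. Viability was read by nitrate reductase at 540 nm against cell-free blanks, with vehicle set as 100% growth. Primary screen was at 30, 10 and 3 µg/ml, in triplicate, mean ± SD. MIC was taken from dose-response curves.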

The subject of data set [3] is Mycobacterium tuberculosis. Briefly: Growth inhibition of Mycobacterium tuberculosis H37Ra ATCC 25177 at active stage at 25 ug/ml measured after 8 days by XTT dye based two fold dilution method relative to control. The class given is functional. The note with it: H37Ra ATCC 25177, 192 h, read-out: GI. The gist of the method:
(§3)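 MTB H37Ra was grown in Dubos medium, then exposed in Mycobacterium pheli minimal medium (pH 6.6) to compounds dissolved in DMSO. The assay ended on day 8 (active) or day 12 (dormant). Viable cells were measured by XTT reduction menadione assay at 470 nm, blank-corrected, relative to vehicle control. Triplicates were expressed as mean ± SD. MIC came from dose-response curves.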

For data set [4], the system named is Mycobacterium tuberculosis. Briefly: Growth inhibition of Mycobacterium tuberculosis H37Ra ATCC 25177 at active stage at 1.56 ug/ml measured after 8 days by XTT dye based two fold dilution method relative to control. The class given is functional. The following applies: H37Ra ATCC 25177, 192 h, read-out: GI. In short, it runs like this: as §3
The test system of data set [5] is Mycobacterium tuberculosis. Briefly: Growth inhibition of Mycobacterium bovis BCG ATCC 35743 at dormant stage at 50 ug/ml measured after 12 days by nitrate reductase dye based two fold dilution method relative to control. The class given is functional. The note with it: BCG str. ATCC 35743, 288 h, read-out: GI. The gist of the method:
as §2

The nature of data set [6]: Antifungal activity against Cryptococcus neoformans NCIM 576 by standard agar method. Format: functional. In short, it runs like this:
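MICs determined by standard agar method; DMSO as solvent control.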

Data set [7] concerns Mycobacterium tuberculosis. The data set is described as follows: Growth inhibition of Mycobacterium tuberculosis H37Ra ATCC 25177 at active stage at 6.25 ug/ml measured after 8 days by XTT dye based two fold dilution method relative to control. Format: functional. The following applies: H37Ra ATCC 25177, 192 h, read-out: GI. The gist of the method:
as §3

A further data set concerns Pseudomonas fluorescens. Briefly: Growth inhibition of Pseudomonas fluorescens NCIM 2036 at 3 ug/ml measured after 8 hrs relative to control. Format: functional. The following applies: NCIM 2036, 8 h, read-out: GI. In short, it runs like this: as §1
For data set [8], the system named is Mycobacterium tuberculosis. Briefly: Growth inhibition of Mycobacterium tuberculosis H37Ra ATCC 25177 at active stage at 0.78 ug/ml measured after 8 days by XTT dye based two fold dilution method relative to control. Format: functional. The following applies: H37Ra ATCC 25177, 192 h, read-out: GI. The gist of the method:
as §3

The test system of data set [9] is Mycobacterium tuberculosis. Briefly: Growth inhibition of Mycobacterium bovis BCG ATCC 35743 at dormant stage at 0.78 ug/ml measured after 12 days by nitrate reductase dye based two fold dilution method relative to control. Format: functional. The following applies: BCG str. ATCC 35743, 288 h, read-out: GI. In short, it runs like this: as §2
Data set [10] deals with Mycobacterium tuberculosis. Briefly: Growth inhibition of Mycobacterium tuberculosis H37Ra ATCC 25177 at dormant stage at 0.78 ug/ml measured after 12 days by XTT dye based two fold dilution method relative to control. The class given is functional. The following applies: H37Ra ATCC 25177, 288 h, read-out: GI. The gist of the method: as §3
Data set [11] is described as follows: Cytotoxicity against primary HUVEC measured after 48 hrs by MTT assay. The note with it: human. Format: toxicity, cell-based.
A short description of data set [12]: Cytotoxicity against human PANC1 cells assessed as growth inhibition at 100 ug/ml measured after 48 hrs by MTT assay relative to control. The note with it: read-out: GI. The class given is toxicity, cell-based, PANC-1.
Data set [13] relates to Mycobacterium tuberculosis. The data set is described as follows: Growth inhibition of Mycobacterium bovis BCG ATCC 35743 at active stage at 6.25 ug/ml measured after 8 days by nitrate reductase dye based two fold dilution method relative to control. The class given is functional. The following applies: BCG str. ATCC 35743, 192 h, read-out: GI. In short, it runs like this: as §2

The test system of data set [14] is Mycobacterium tuberculosis. The data set is described as follows: Growth inhibition of Mycobacterium bovis BCG ATCC 35743 at active stage at 3.13 ug/ml measured after 8 days by nitrate reductase dye based two fold dilution method relative to control. Format: functional. The following applies: BCG str. ATCC 35743, 192 h, read-out: GI. The gist of the method:
as §2

The test system of data set [15] is Mycobacterium tuberculosis. The data set is described as follows: Growth inhibition of Mycobacterium tuberculosis H37Ra ATCC 25177 at active stage at 100 ug/ml measured after 8 days by XTT dye based two fold dilution method relative to control. Format: functional. The note with it: H37Ra ATCC 25177, 192 h, read-out: GI. The gist of the method: as §3
The test system of data set [16] is Mycobacterium tuberculosis. The data set is described as follows: Growth inhibition of Mycobacterium bovis BCG ATCC 35743 at active stage at 1.56 ug/ml measured after 8 days by nitrate reductase dye based two fold dilution method relative to control. Format: functional. The following applies: BCG str. ATCC 35743, 192 h, read-out: GI. The gist of the method: as §2

For data set [17], the system named is Mycobacterium tuberculosis. The data set is described as follows: Growth inhibition of Mycobacterium tuberculosis H37Ra ATCC 25177 at dormant stage at 100 ug/ml measured after 12 days by XTT dye based two fold dilution method relative to control. Format: functional. The following applies: H37Ra ATCC 25177, 288 h, read-out: GI. The gist of the method:
as §3

The nature of data set [18]: Selectivity index, ratio of GI50 for human THP1 cells to MIC for Mycobacterium tuberculosis H37Ra ATCC 25177 at dormant stage. The class given is toxicity, cell-based, THP-1. The following applies: read-out: Selectivity Index. The gist of the method: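 SI is the cell-line GI50 divided by the dormant-stage mycobacterial MIC. […] THP-1 macrophages were PMA-differentiated for 24 h.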

The subject of data set [19] is Bacillus subtilis. The data set is described as follows: Antibacterial activity against Bacillus subtilis NCIM 2079 measured after 12 hrs. Format: functional. The note with it: NCIM 2079, 12 h. In short, it runs like this: as §1

Converted amounts (≈) assume the structure as drawn.

On to `COc1ccc2nc(Cl)c(/C=C3\SC(=S)NC3=O)cc2c1`, for which the inhibition of growth at 3 µg/mL with Bacillus subtilis [1] was determined as 1.79%; with Pseudomonas fluorescens it was 76.2%. The compound also had an IC50 in [2] of 2.9 µg/mL (≈ 8.61 µM). The compound further came in with an IC90 in data set [2] of 6.8 µg/mL (≈ 20.2 µM). Besides, the inhibition of growth at 25 µg/mL in [3] worked out at 90.2%. Besides, the inhibition of growth at 1.56 µg/mL is 23.1% in data set [4] and -39.1% in data set [16]. Also, the inhibition of growth at 50 µg/mL in data set [5] was found to be 99%. Moreover, the MIC is 100 µg/mL (≈ 297 µM) in data set [6] and over 30 µg/mL against Bacillus subtilis [19]. Besides, the inhibition of growth at 6.25 µg/mL in [7] was 55.2%; in [13] it was 95.7%. In addition, the inhibition of growth at 0.78 µg/mL in data set [8] was -20.6%; in [9] it was -31.1%; in data set [10] it was -36%. For the same compound, the GI50 at 48 h in data set [11] is over 100 µg/mL. In data set [12], the inhibition at 48 h, 100 ug/ml turned out to be 24.9%. The inhibition of growth at 3.13 µg/mL in data set [14] came out at 14.9%. For the same compound, the results for the inhibition of growth at 100 µg/mL in data set [15] and in [17] were 90.3% and 91.6%, respectively. The selectivity ratio in data set [18] amounted to 20.8.
